APP 5'UTR act: activates APP 5'UTR luciferase reporter. SH-SY5Y APP 5'UTR luciferase reporter, luminescence; zero percent = DMSO vehicle wells. activation, % at 2 µM. 190,000 tested, 1% active;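 active means activation above a set limit, based on mean plus 3 SD of controls, cut at about 140% in these data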
STAT1 inh-1: STAT1 signaling inhibition. NIH 3T3 STAT1-luciferase reporter, IFN-gamma, luminescence. inhibition, % at 5.5 µM. 200,000 tested, 0.35% active. AID 920;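 active means inhibition above a set limit, the mean inhibition across all tested compounds plus 3 SD, cut at about 34% in these data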
STAT3 activator: STAT3 signaling activation; AID 871; 190,000 tested, 0.91% active; activation (% of control), % at 5.6 µM; U3A cells, IL-6 STAT3-luciferase reporter, luminescence; 100% = signal with IL-6 EC80 alone;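 active means activation above the screen-wide mean of compound activation plus 3 SD, cut at about 130% in these data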
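system = STAT3-luciferase reporter U3A cells | reagent = IL-6 stimulus at 33 ng/mL final | timing = 1 h compound pre-exposure, 6 h IL-6 stimulation, 37 °C | measured by = luminescence | evaluation = % activation versus median of IL-6-stimulated wells | control set = IL-6-only wells as 100% reference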
NF-kB expr up: compounds increasing NF-kB expression in human neuronal cells. NF-kB reporter expression; hits give high values. fold change at 12.5 µM. 190,000 tested, 1.6% active. AID 1239; in the data active means fold change above about 3.3
STAT3 inh: reduces IL-6 driven STAT3 reporter signal; U3A cells, IL-6 STAT3-luciferase reporter, luminescence; host cell line lacks STAT1; inhibition, % at 5.5 µM; 190,000 tested, 0.89% active; AID 862;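 active means inhibition above the mean inhibition across all screened compounds plus 3 SD, cut at about 44% in these data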
STAT1 act: STAT1 signaling activation; activation (% of control), % at 5.5 µM; AID 932; NIH 3T3 STAT1-luciferase reporter, IFN-gamma, luminescence; 100% = IFN-gamma alone, no compound; 200,000 tested, 2.6% active;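 active means activation above the screen-wide mean activation plus 3 SD, cut at about 130% in these data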
STAT1 inh-2: confirmation of STAT1 signaling inhibitors. shares compounds with STAT1 inh-1. inhibition, % at 5.5 µM. 200 tested, 55% active. NIH 3T3 STAT1-luciferase reporter, IFN-gamma, luminescence;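 active means triplicate mean inhibition exceeding the hit cutoff computed for the primary STAT1 screen, cut at about 35% in these data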
NFkB inh STAT1ct: inhibits NF-kappaB, counter-screen to STAT1 inhibitors; AID 1303; HEK293T NF-kB luciferase reporter, TNF-alpha induced, luminescence; inhibition, % at 5.7 µM; shares compounds with STAT1 inh-1; 200 tested, 30% active;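 active means inhibition above the mean of solvent-only control wells plus 3 SD of those wells, cut at about 15% in these data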
STAT3 inh STAT1c: STAT3 inhibition in STAT1 inhibitor counter-screen; shares compounds with STAT1 inh-1; U3A cells, IL-6 STAT3 luciferase reporter, luminescence; cells lacking STAT1; inhibition, % at 5.7 µM; 200 tested, 20% active; AID 1310;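 active means inhibition above the mean of solvent-only control wells plus 3 SD, set per campaign, cut at about 25% in these data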
STAT1 act conf: confirmation of STAT1 signaling activators; shares compounds with STAT1 act; AID 1262; NIH 3T3 STAT1-luciferase reporter, IFN-gamma potentiation, luminescence; 100% = IFN-gamma EC80 alone, no compound; activation (% of control), % at 5.7 µM; 1,200 tested, 97% active;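 active means activation above a set limit carried over from the earlier primary STAT1 screen, cut at about 140% in these data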
NFkB act: activates NF-kappaB, counter-screen to STAT1 activators; HEK293T NF-kB luciferase reporter, TNF-alpha stimulated, luminescence; 100% = TNF-alpha with vehicle only; activation (% of control), % at 5.7 µM; shares compounds with STAT1 act; AID 1306; 1,200 tested, 43% active;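 active means activation above the mean of solvent-only control wells plus 3 SD, set per campaign, cut at about 130% in these data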;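 further: TNF-alpha given at a submaximal dose yielding about 80% of full reporter signal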
STAT3 act STAT1c: counter-screen for STAT1 activators: human STAT3 activation; shares compounds with STAT1 act; U3A cells STAT3-luciferase reporter, IL-6, luminescence; cells lack STAT1; 100 = IL-6 alone, no compound effect; activation (% of control), % at 5.7 µM; 1,200 tested, 46% active; AID 1316;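 active means activation above the solvent-only control well mean plus 3 SD, set per plate batch, cut at about 110% in these data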;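 further: higher means more STAT3 reporter activation so hits are non-selective activators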
Large screens that a line does not name were inactive (follow-up assays come after a bar, where shown). Compounds with a hit are over-represented: about 4.9% of the library has one in this group of screens.

O=C1NC(=O)C(=Cc2ccc(Oc3ccc([N+](=O)[O-])cc3)cc2)C(=O)N1	none
ON1C2CCCCC2N(O)C1c1ccccc1 (stereo not given)	none (no result: APP 5'UTR act)
COc1ccc(-c2cc(=NCCC(=O)O)c3cc(C)ccc3o2)cc1	APP 5'UTR act 145, NF-kB expr up 3.7, STAT1 act 153 | STAT1 act conf 154 | NFkB act inactive | STAT3 act STAT1c inactive
CC(C)[C@H]1C(=O)O[C@H](C(C)C)C(=O)N(C)[C@@H](C(C)C)C(=O)O[C@H](C(C)C)C(=O)N(C)[C@@H](C(C)C)C(=O)O[C@H](C(C)C)C(=O)N1C	STAT1 inh-1 47 (no result: STAT3 activator, STAT3 inh) | STAT1 inh-2 inactive | NFkB inh STAT1ct inactive | STAT3 inh STAT1c inactive
O=[N+]([O-])/C=C1/NCCN1Cc1ccc(Cl)nc1	none
O=C(Nc1ccccc1)OC1CN=C(N[N+](=O)[O-])NC1 (stereo not given)	none
COc1ccc(-c2cc(=O)c3c(OC)c(OC)c(OC)cc3o2)cc1	none (no result: STAT3 activator, STAT3 inh)
COc1cc(C=C2C(=O)NC(=O)NC2=O)ccc1OCc1ccc([N+](=O)[O-])cc1	NF-kB expr up 3.4, STAT1 act 152 | STAT1 act conf 175 | NFkB act 136 | STAT3 act STAT1c 122
COc1ccc(-c2cc(=Nc3ccccc3)c3cc(C)ccc3o2)cc1	NF-kB expr up 8.6, STAT1 act 165 | STAT1 act conf 143 | NFkB act inactive | STAT3 act STAT1c inactive
O=C(c1cc2c(s1)-c1ccccc1OC2)N1CCC2(CC1)OCCO2	APP 5'UTR act 142, NF-kB expr up 3.9, STAT1 act 158 | STAT1 act conf 196 | NFkB act 134 | STAT3 act STAT1c 119

Screening data (PubChem BioAssay)
